Columns and labels:
[1] = Antioxidant activity assessed as hydroxyl radical scavenging activity by chemiluminescence assay; assay type: functional
In short: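 •OH generated from EDTA, FeSO4 and 3% H2O2 with indoxyl-b-glucuronide as the CL probe. Ultra-weak photon emission read on a high-sensitivity chemiluminescence analyzer. IC50 is the concentration inhibiting 50% of generated •OH. Trolox as positive control; triplicate.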

[2] = Antioxidant activity assessed as superoxide radical scavenging activity by chemiluminescence assay; assay type: functional
In short: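 O2•− generated by methylglyoxal plus arginine in PBS pH 7.4, with lucigenin as the CL probe. Ultra-weak photons counted by chemiluminescence analyzer. Trolox positive control; triplicate.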

RAW264.7 [3] = assay: Antiinflammatory activity in mouse RAW264.7 cells assessed as inhibition of LPS-induced NO production by Griess reagent method; assay type: functional, cell-based
In short: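 RAW 264.7 cells (1 × 10^5/well) in DMEM with 10% FBS, 5% CO2, 37 °C, pre-incubated overnight. Then 24 h with vehicle or compound (0.31–20.0 µg/mL; DMSO final 0.2% v/v) plus 1 µg/mL E. coli 0127:B8 LPS. Nitrite in supernatant mixed 1:1 with Griess reagent, 5 min, OD 540 nm. IC50 derived; triplicate, mean ± SE.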

[4] = Cytotoxicity against mouse RAW264.7 cells assessed as viable cells after 24 hrs by MTS assay in presence of LPS; assay type: cell-based; parameters: concentration or dose not given beside the values; details: read-out: Activity
In short: (§1)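 RAW 264.7 cells treated 24 h with compound (0.31–20.0 µg/mL, DMSO 0.2% v/v final), without LPS or with 1 µg/mL LPS. MTS solution (16.7% in RPMI 1640) added for 10 min; absorbance read at 490 nm.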

[5] = Cytotoxicity against mouse RAW264.7 cells assessed as viable cells after 24 hrs by MTS assay; assay type: cell-based; parameters: concentration or dose not given beside the values; details: read-out: Activity; in short: as §1
[6] = Antiplatelet aggregatory activity in […] assessed as inhibition of collagen-induced platelet aggregation by aggregometry; assay type: functional; details: Homo sapiens, Plasma
RAW264.7 [7] = assay: Ratio of IC50 for quercetin to IC50 for drug against LPS-induced NO release in mouse RAW264.7 cells by Griess reagent method; assay type: functional

Compound	IC50 [1] [µM]	IC50 [2] [µM]	IC50 (RAW264.7 [3]) [µM]	IC50 [6] [µM]	viability at 24 h [4] [%]	viability at 24 h [5] [%]	Ratio IC50 (RAW264.7 [7])
COc1cc(C(=O)C(COC(=O)c2ccc(O)cc2)Oc2c(OC)cc(/C=C/COC(=O)c3ccc(O)cc3)cc2OC)cc(OC)c1O (stereo unspecified)	27.5	> 200	20	67.5	> 85	> 85	2.7
COc1cc(/C=C/COC(=O)c2ccc(O)cc2)ccc1O[C@@H](COC(=O)c1ccc(O)cc1)[C@@H](O)c1cc(OC)c(O)c(OC)c1 (relative stereo)	19	> 200	101	> 100	> 85	> 85	–
COc1cc([C@H](O)[C@H](COC(=O)c2ccc(O)cc2)Oc2c(OC)cc(/C=C/COC(=O)c3ccc(O)cc3)cc2OC)ccc1O (relative stereo)	20.4	> 200	52.4	55.2	> 85	> 85	–
CC(=O)Oc1ccccc1C(=O)O [ASPIRIN]	–	–	–	75.4	–	–	–
O=c1c(O)c(-c2ccc(O)c(O)c2)oc2cc(O)cc(O)c12 [QUERCETIN]	–	–	54.3	–	–	–	–
CCO[C@@H](c1ccc(O)c(OC)c1)[C@H](CO)Oc1c(OC)cc([C@@H]2CC(=O)c3c(O)cc(O)cc3O2)cc1OC [QUIQUELIGNAN A]	27.4	> 200	–	> 100	–	–	–
CCO[C@@H](c1ccc(O)c(OC)c1)[C@@H](COC(=O)c1ccc(O)cc1)Oc1c(OC)cc([C@@H]2CC(=O)c3c(O)cc(O)cc3O2)cc1OC [QUIQUELIGNAN B]	19.9	> 200	36	43.3	> 85	> 85	–

The next lines start with results.

IC50 [1] [µM]	IC50 [2] [µM]	IC50 (RAW264.7 [3]) [µM]	IC50 [6] [µM]	Compound	viability at 24 h [4] [%]	viability at 24 h [5] [%]	Ratio IC50 (RAW264.7 [7])
12.4	> 200	11.8	26.9	COc1cc([C@@H](O)[C@H](COC(=O)c2ccc(O)cc2)Oc2c(OC)cc(/C=C/COC(=O)c3ccc(O)cc3)cc2OC)cc(OC)c1O (relative stereo)	> 85	> 85	–
6.2	53.8	–	–	COc1cc(C(=O)C(COC(=O)c2ccc(O)cc2)Oc2c(OC)cc([C@@H](O)[C@H](O)COC(=O)c3ccc(O)cc3)cc2OC)cc(OC)c1O (relative stereo)	–	–	–
15.3	> 200	63.4	49.4	CCO[C@H](c1ccc(O)c(OC)c1)[C@@H](CO)Oc1c(OC)cc(-c2cc(=O)c3c(O)cc(O)cc3o2)cc1OC [QUIQUELIGNAN C]	> 85	> 85	–
4.4	32.8	–	–	Cc1c(C)c2c(c(C)c1O)CCC(C)(C(=O)O)O2 (stereo unspecified) [TROLOX]	–	–	–

Reference: ChEMBL document CHEMBL1159119, “Quiquelignan A-H, eight new lignoids from the rattan palm Calamus quiquesetinervius and their antiradical, anti-inflammatory and antiplatelet aggregation activities” (Bioorg Med Chem, 2010)
